Assay results reported in ChEMBL document CHEMBL1914423, “New imidazo[2,1-b]thiazole derivatives: synthesis, in vitro anticancer evaluation, and in silico studies” (Eur J Med Chem, 2011).

Legend:
Type in all cases: functional
A498 = experiment: Anticancer activity against human A498 cells assessed as cell growth at 10^-5 M after 48 hrs by SRB assay; conditions: A498, 48 h, read-out: Activity
Outline: (§1)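 NCI-60 single-dose screen at one concentration. Cells grown in RPMI 1640 with 5% FBS and 2 mM L-glutamine, plated at 5000–40,000 cells/well, and pre-incubated 24 h at 37 °C in 5% CO2 before DMSO-dissolved drug was added. Cells fixed with TCA, SRB-stained, absorbance read at 515 nm. Percent growth calculated against time-zero and untreated control plates.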

SK-MEL-2 = experiment: Anticancer activity against human SK-MEL-2 cells assessed as cell growth at 10^-5 M after 48 hrs by SRB assay; conditions: SK-MEL-2, 48 h, read-out: Activity
OVCAR-4 = experiment: Anticancer activity against human OVCAR4 cells assessed as cell growth at 10^-5 M after 48 hrs by SRB assay; conditions: OVCAR-4, 48 h, read-out: Activity
NCI-H322M = experiment: Anticancer activity against human NCI-H322M cells assessed as cell growth at 10^-5 M after 48 hrs by SRB assay; conditions: read-out: Activity
UACC-62 = experiment: Anticancer activity against human UACC62 cells assessed as cell growth at 10^-5 M after 48 hrs by SRB assay; conditions: UACC-62, 48 h, read-out: Activity
Outline: (§2)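 NCI-60 single-dose screen: cells in RPMI 1640 with 5% FBS and 2 mM L-glutamine, plated at 5000–40,000 cells/well by doubling time, and preincubated 24 h at 37 °C. Compound given at one concentration from DMSO stock. Cells TCA-fixed and SRB-stained, absorbance at 515 nm. Percent growth relative to time-zero and untreated controls; inhibition % = 100 − growth %.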

HOP-92 = experiment: Anticancer activity against human HOP92 cells assessed as cell growth at 10^-5 M after 48 hrs by SRB assay; conditions: HOP-92, 48 h, read-out: Activity; outline: as §1
UACC-257 = experiment: Anticancer activity against human UACC257 cells assessed as cell growth at 10^-5 M after 48 hrs by SRB assay; conditions: UACC-257, 48 h, read-out: Activity; outline: as §2
SR = experiment: Anticancer activity against human SR cells assessed as cell growth at 10^-5 M after 48 hrs by SRB assay; conditions: read-out: Activity; outline: as §2
CCRF-CEM = experiment: Anticancer activity against human CCRF-CEM cells assessed as cell growth at 10^-5 M after 48 hrs by SRB assay; conditions: read-out: Activity; outline: as §1
U-251 = experiment: Anticancer activity against human U251 cells assessed as cell growth at 10^-5 M after 48 hrs by SRB assay; conditions: U-251, 48 h, read-out: Activity; outline: as §2
NCI/ADR-RES = experiment: Anticancer activity against human NCI/ADR-RES cells assessed as cell growth at 10^-5 M after 48 hrs by SRB assay; conditions: read-out: Activity
LOX IMVI = experiment: Anticancer activity against human LOXIMVI cells assessed as cell growth at 10^-5 M after 48 hrs by SRB assay; conditions: read-out: Activity; outline: as §1
OVCAR-5 = experiment: Anticancer activity against human OVCAR5 cells assessed as cell growth at 10^-5 M after 48 hrs by SRB assay; conditions: OVCAR-5, 48 h, read-out: Activity
HOP-62 = experiment: Anticancer activity against human HOP62 cells assessed as cell growth at 10^-5 M after 48 hrs by SRB assay; conditions: HOP-62, 48 h, read-out: Activity; outline: as §1
BT-549 = experiment: Anticancer activity against human BT549 cells assessed as cell growth at 10^-5 M after 48 hrs by SRB assay; conditions: BT-549, 48 h, read-out: Activity; outline: as §1
NCI-H23 = experiment: Anticancer activity against human NCI-H23 cells assessed as cell growth at 10^-5 M after 48 hrs by SRB assay; conditions: NCI-H23, 48 h, read-out: Activity
HCC 2998 = experiment: Anticancer activity against human HCC2998 cells assessed as cell growth at 10^-5 M after 48 hrs by SRB assay; conditions: HCC 2998, 48 h, read-out: Activity; outline: as §1
Malme-3M = experiment: Anticancer activity against human MALME-3M cells assessed as cell growth at 10^-5 M after 48 hrs by SRB assay; conditions: read-out: Activity; outline: as §1
SK-OV-3 = experiment: Anticancer activity against human SKOV3 cells assessed as cell growth at 10^-5 M after 48 hrs by SRB assay; conditions: SK-OV-3, 48 h, read-out: Activity
OVCAR-8 = experiment: Anticancer activity against human OVCAR8 cells assessed as cell growth at 10^-5 M after 48 hrs by SRB assay; conditions: OVCAR-8, 48 h, read-out: Activity
SK-MEL-5 = experiment: Anticancer activity against human SK-MEL-5 cells assessed as cell growth at 10^-5 M after 48 hrs by SRB assay; conditions: SK-MEL-5, 48 h, read-out: Activity
NCI-H460 = experiment: Anticancer activity against human NCI-H460 cells assessed as cell growth at 10^-5 M after 48 hrs by SRB assay; conditions: NCI-H460, 48 h, read-out: Activity
M14 = experiment: Anticancer activity against human M14 cells assessed as cell growth at 10^-5 M after 48 hrs by SRB assay; conditions: M14, 48 h, read-out: Activity; outline: as §1
EKVX = experiment: Anticancer activity against human EKVX cells assessed as cell growth at 10^-5 M after 48 hrs by SRB assay; conditions: read-out: Activity; outline: as §1
SW-620 = experiment: Anticancer activity against human SW620 cells assessed as cell growth at 10^-5 M after 48 hrs by SRB assay; conditions: SW-620, 48 h, read-out: Activity; outline: as §2
PC-3 = experiment: Anticancer activity against human PC3 cells assessed as cell growth at 10^-5 M after 48 hrs by SRB assay; conditions: PC-3, 48 h, read-out: Activity
MDA-MB-231 = experiment: Anticancer activity against human MDA-MB-231 cells assessed as cell growth at 10^-5 M after 48 hrs by SRB assay; conditions: MDA-MB-231, 48 h, read-out: Activity; outline: as §1
SN12C = experiment: Anticancer activity against human SN12C cells assessed as cell growth at 10^-5 M after 48 hrs by SRB assay; conditions: read-out: Activity
SF-268 = experiment: Anticancer activity against human SF268 cells assessed as cell growth at 10^-5 M after 48 hrs by SRB assay; conditions: SF-268, 48 h, read-out: Activity
MOLT-4 = experiment: Anticancer activity against human MOLT4 cells assessed as cell growth at 10^-5 M after 48 hrs by SRB assay; conditions: MOLT-4, 48 h, read-out: Activity
HCT-116 = experiment: Anticancer activity against human HCT116 cells assessed as cell growth at 10^-5 M after 48 hrs by SRB assay; conditions: HCT-116, 48 h, read-out: Activity; outline: as §1
COLO 205 = experiment: Anticancer activity against human COLO205 cells assessed as cell growth at 10^-5 M after 48 hrs by SRB assay; conditions: COLO 205, 48 h, read-out: Activity; outline: as §1
UO-31 = experiment: Anticancer activity against human UO31 cells assessed as cell growth at 10^-5 M after 48 hrs by SRB assay; conditions: UO-31, 48 h, read-out: Activity; outline: as §2

Work on `O=C(NCCNc1nccc(-c2c(-c3cccc(O)c3)nc3sccn23)n1)c1cc(C(F)(F)F)cc(C(F)(F)F)c1` yielded a growth at 10 µM (A498) of 112%, a growth at 10 µM (SK-MEL-2) of 101% and a growth at 10 µM (OVCAR-4) of 129%. It also gave a growth at 10 µM (NCI-H322M) of 122%, a growth at 10 µM (UACC-62) of 27.5% and a growth at 10 µM (HOP-92) of 77.1%. For the same molecule, the growth at 10 µM (UACC-257) was 66.5%, the growth at 10 µM (SR) was 98.2% and the growth at 10 µM (CCRF-CEM) was 84.7%. It also gave a growth at 10 µM (U-251) of 105%, a growth at 10 µM (NCI/ADR-RES) of 108% and a growth at 10 µM (LOX IMVI) of 90.7%. It also gave a growth at 10 µM (OVCAR-5) of 104%, a growth at 10 µM (HOP-62) of 118% and a growth at 10 µM (BT-549) of 108%. The growth at 10 µM (NCI-H23) was 119%, the growth at 10 µM (HCC 2998) was 129% and the growth at 10 µM (Malme-3M) was 27%. For the same molecule, the growth at 10 µM (SK-OV-3) was 96.3%, the growth at 10 µM (OVCAR-8) was 102% and the growth at 10 µM (SK-MEL-5) was 81.6%. It also gave a growth at 10 µM (NCI-H460) of 107%, a growth at 10 µM (M14) of 38.2% and a growth at 10 µM (EKVX) of 103%. For the same molecule, the growth at 10 µM (SW-620) was 117%, the growth at 10 µM (PC-3) was 82.8% and the growth at 10 µM (MDA-MB-231) was 101%. It also gave a growth at 10 µM (SN12C) of 102%, a growth at 10 µM (SF-268) of 105% and a growth at 10 µM (MOLT-4) of 87.7%. The growth at 10 µM (HCT-116) was 102%, the growth at 10 µM (COLO 205) was 59.8% and the growth at 10 µM (UO-31) was 94.6%.
`O=C(NCCNc1nccc(-c2c(-c3cccc(O)c3)nc3sccn23)n1)c1ccc(N2CCOCC2)c(C(F)(F)F)c1` showed a growth at 10 µM (A498) of 47.8%, a growth at 10 µM (SK-MEL-2) of 66.7% and a growth at 10 µM (OVCAR-4) of 105%. The growth at 10 µM (NCI-H322M) was 102%, the growth at 10 µM (UACC-62) was 5.88% and the growth at 10 µM (HOP-92) was 38.9%. It also gave a growth at 10 µM (UACC-257) of 15.8%, a growth at 10 µM (SR) of 76.1% and a growth at 10 µM (CCRF-CEM) of 56.9%. The growth at 10 µM (U-251) was 82%, the growth at 10 µM (NCI/ADR-RES) was 95.4% and the growth at 10 µM (LOX IMVI) was 42.2%. It also gave a growth at 10 µM (OVCAR-5) of 91.2%, a growth at 10 µM (HOP-62) of 96.7% and a growth at 10 µM (BT-549) of 53.8%. It also gave a growth at 10 µM (NCI-H23) of 85.4%, a growth at 10 µM (HCC 2998) of 106% and a growth at 10 µM (Malme-3M) of -4.27%. The growth at 10 µM (SK-OV-3) was 66.4%, the growth at 10 µM (OVCAR-8) was 72.8% and the growth at 10 µM (SK-MEL-5) was 40%. It also gave a growth at 10 µM (NCI-H460) of 66.9%, a growth at 10 µM (M14) of 19.1% and a growth at 10 µM (EKVX) of 74%. It also gave a growth at 10 µM (SW-620) of 111%, a growth at 10 µM (PC-3) of 56.6% and a growth at 10 µM (MDA-MB-231) of 64.9%. The growth at 10 µM (SN12C) was 76%, the growth at 10 µM (SF-268) was 79.1% and the growth at 10 µM (MOLT-4) was 57%. The growth at 10 µM (HCT-116) was 60.2%, the growth at 10 µM (COLO 205) was 43.4% and the growth at 10 µM (UO-31) was 61.3%.
`O=C(NCCNc1nccc(-c2c(-c3cccc(O)c3)nc3sccn23)n1)c1cc(N2CCOCC2)cc(C(F)(F)F)c1` gave a growth at 10 µM (A498) of 92.8%, a growth at 10 µM (SK-MEL-2) of 64.5% and a growth at 10 µM (OVCAR-4) of 133%. For the same molecule, the growth at 10 µM (NCI-H322M) was 107%, the growth at 10 µM (UACC-62) was 8.5% and the growth at 10 µM (HOP-92) was 87.7%. The growth at 10 µM (UACC-257) was 16.7%, the growth at 10 µM (SR) was 97.3% and the growth at 10 µM (CCRF-CEM) was 52.9%. It also gave a growth at 10 µM (U-251) of 105%, a growth at 10 µM (NCI/ADR-RES) of 103% and a growth at 10 µM (LOX IMVI) of 52.3%. For the same molecule, the growth at 10 µM (OVCAR-5) was 101%, the growth at 10 µM (HOP-62) was 136% and the growth at 10 µM (BT-549) was 84.8%. The growth at 10 µM (NCI-H23) was 106%, the growth at 10 µM (HCC 2998) was 109% and the growth at 10 µM (Malme-3M) was 3.04%. For the same molecule, the growth at 10 µM (SK-OV-3) was 94%, the growth at 10 µM (OVCAR-8) was 78.1% and the growth at 10 µM (SK-MEL-5) was 58.4%. For the same molecule, the growth at 10 µM (NCI-H460) was 96.2%, the growth at 10 µM (M14) was 22.4% and the growth at 10 µM (EKVX) was 88.6%. It also gave a growth at 10 µM (SW-620) of 126%, a growth at 10 µM (PC-3) of 78.2% and a growth at 10 µM (MDA-MB-231) of 74.2%. For the same molecule, the growth at 10 µM (SN12C) was 89.8%, the growth at 10 µM (SF-268) was 102% and the growth at 10 µM (MOLT-4) was 68.5%. It also gave a growth at 10 µM (HCT-116) of 78.8%, a growth at 10 µM (COLO 205) of 32.7% and a growth at 10 µM (UO-31) of 87.5%.
